≈ marks a conversion by molar mass, not a printed value.
Columns and labels:
[1] = Antitumor activity in vivo against the 6C3HED lymphosarcoma dosed for 10 days at 300 mg/kg (ip dosing daily for 8 days); assay type: functional; details: Mus musculus, route intraperitoneal
Summary of the method: (§1)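 Tumor fragments (about 1–2 mm) implanted sc via trochar into a subaxillary site of syngeneic mice (C3H, C57BL/6, Balb/C or DBA/2) or Holtz rats. Groups were 7–10 randomized animals. Compound was suspended in 2.5% Emulphor in 0.9% saline and given orally by gavage or ip, usually from the day after implantation. Tumor volume versus untreated controls was measured one day after the final dose and reported as % inhibition. Scoring bands: +++ 95–100%, ++ 80–94%.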

[2] = system: CCRF-CEM; assay: Concentration required to inhibit growth of CCRF-CEM cells in culture for 72 hr to 50% of control growth; assay type: functional, cell-based; details: Homo sapiens
[3] = Antitumor activity in vivo against the 6C3HED lymphosarcoma, dosed for 8 days at 300 mg/kg; details: Mus musculus, 192 h
[4] = Tested on 6C3HED lymphosarcoma and percent inhibition was determined at 100 mg/kg dosage administered for 8 days intraperitoneally; assay type: functional; details: Mus musculus, ip, 192 h, route intraperitoneal; summary of the method: as §1
[5] = Tested on 6C3HED lymphosarcoma and percent inhibition was determined at 200 mg/kg dosage administered for 10 days intraperitoneally; assay type: functional; details: Mus musculus, ip, 240 h, route intraperitoneal; summary of the method: as §1
[6] = Tested on 6C3HED lymphosarcoma and percent inhibition was determined at 200 mg/kg dosage administered for 8 days intraperitoneally; assay type: functional; details: Mus musculus, po, 192 h, in the assay text read “orally” for “intraperitoneally”; summary of the method: as §1
[7] = Tested on 6C3HED lymphosarcoma and percent inhibition was determined at 50 mg/kg dosage administered for 8 days intraperitoneally; assay type: functional; details: Mus musculus, po, 192 h, in the assay text read “orally” for “intraperitoneally”; summary of the method: as §1
[8] = Tested on 6 C3 HED lymphosarcoma and number of drug related deaths/total animals in treatment group was determined at 100 mg/kg dosage administered for 8 days intraperitoneally; 0/10; assay type: ADME, organism-based; parameters: dose 100 mg/kg, route intraperitoneal; details: mouse, in vivo, ip, 192 h
[9] = Tested on 6 C3 HED lymphosarcoma and number of drug related deaths/total animals in treatment group was determined at 200 mg/kg dosage administered for 8 days perorally; 1/10; assay type: ADME, organism-based; parameters: dose 200 mg/kg, route oral; details: mouse, in vivo, po, 192 h
[10] = Tested on 6 C3 HED lymphosarcoma and number of drug related deaths/total animals in treatment group was determined at 200 mg/kg dosage administered for 10 days intraperitoneally; 1/10; assay type: ADME, organism-based; parameters: dose 200 mg/kg, route intraperitoneal; details: mouse, in vivo, ip, 240 h
[11] = Tested on 6 C3 HED lymphosarcoma and number of drug related deaths/total animals in treatment group was determined at 50 mg/kg dosage administered for 8 days perorally; 3/10; assay type: ADME, organism-based; parameters: dose 50 mg/kg, route oral; details: mouse, in vivo, po, 192 h
[12] = system: 6C3HED; assay: Antitumor activity in vivo expressed as percent of inhibition in 6C3HED-lymphosarcoma tumor cell line; assay type: functional, Mus musculus; summary of the method: as §1
[13] = system: B16; assay: Antitumor activity in vivo expressed as percent of inhibition in B-16-melanoma (solid) cell line; assay type: functional, Mus musculus; summary of the method: as §1
[14] = system: B16; assay: Antitumor activity in vivo and the activity was determined as percent increase in life span determined against B-16-melanoma (ascites) cell lines; assay type: functional, Mus musculus
Summary of the method: (§2)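 The ascites tumor inoculum of 1 × 10^6 cells was given ip to DBA/2 mice, and treatment started the next day. Compound was suspended in 2.5% Emulphor in 0.9% saline. Groups had 7–10 animals. %ILS = (MDD treated − MDD control)/MDD control × 100. Deaths before the control median day of death were counted as toxic. Values are optimal from at least two experiments.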

[15] = system: Colon 26; assay: Antitumor activity in vivo expressed as percent of inhibition in C-26-colon carcinoma cell line; assay type: functional, Mus musculus; summary of the method: as §1
[16] = Tested on CA-755 mammary adenocarcinoma and percent inhibition was determined at 100 mg/kg dosage administered for 10 days intraperitoneally.; assay type: functional; details: Mus musculus, CA-755, ip, 240 h, route intraperitoneal; summary of the method: as §1
[17] = Tested on CA-755 mammary adenocarcinoma and percent inhibition was determined at 150 mg/kg dosage administered for 10 days intraperitoneally.; assay type: functional; details: Mus musculus, CA-755, po, 240 h; in the assay text read “orally” for “intraperitoneally”; summary of the method: as §1
[18] = Tested on CA-755 mammary adenocarcinoma and percent inhibition was determined at 50 mg/kg dosage administered for 10 days intraperitoneally.; assay type: functional; details: Mus musculus, CA-755, ip, 240 h, route intraperitoneal; summary of the method: as §1
[19] = system: CA-755; assay: Antitumor activity in vivo expressed as percent of inhibition in CA-755-mammary adenocarcinoma tumor cell line; assay type: functional, Mus musculus; summary of the method: as §1
[20] = system: C3H; assay: Antitumor activity in vivo expressed as percent of inhibition in C3H-mammary adenocarcinoma cell line; assay type: functional, Mus musculus; summary of the method: as §1
[21] = system: L1210; assay: Antitumor activity in vivo and the activity was determined as percent increase in life span determined against L1210V-lymphocytic leukemia tumor cell lines; assay type: functional, Mus musculus; summary of the method: as §2
[22] = system: Lewis lung carcinoma cell line; assay: Antitumor activity in vivo expressed as percent of inhibition in Lewis-lung carcinoma cell line; assay type: functional, Mus musculus; summary of the method: as §1
[23] = system: P388; assay: Antitumor activity in vivo and the activity was determined as percent increase in life span determined against P388-lymphocytic leukemia tumor cell lines; assay type: functional, Mus musculus; summary of the method: as §2
[24] = Tested on X-5563 multiple myeloma and percent inhibition was determined at 100 mg/kg dosage administered for 10 days intraperitoneally.; assay type: functional; details: Mus musculus, X5563, ip, 240 h, route intraperitoneal; summary of the method: as §1
[25] = Tested on X-5563 multiple myeloma and percent inhibition was determined at 150 mg/kg dosage administered for 10 days intraperitoneally.; assay type: functional; details: Mus musculus, X5563, po, 240 h; in the assay text read “orally” for “intraperitoneally”; summary of the method: as §1
[26] = Tested on X-5563 multiple myeloma and number of drug related deaths/total animals in treatment group was determined at 100 mg/kg dosage administered for 10 days intraperitoneally; 1/7; assay type: ADME, organism-based; parameters: dose 100 mg/kg, route intraperitoneal; details: mouse, in vivo, ip, 240 h
[27] = system: YOSHIDA; assay: Antitumor activity in vivo expressed as percent of inhibition in Yoshida-sarcoma (rat) cell line; assay type: functional; summary of the method: as §1
[28] = system: X5563; assay: Antitumor activity in vivo expressed as percent of inhibition in X5563-plasma cell myeloma cell line; assay type: functional, Mus musculus; summary of the method: as §1
[29] = system: P1534J; assay: Antitumor activity in vivo expressed as percent of inhibition in P1534J-lymphatic leukemia cell line; assay type: functional, Mus musculus
[30] = Antitumor activity in vivo against the 6C3HED lymphosarcoma dosed for 8 days at 200 mg/kg; details: Mus musculus, 192 h
[31] = system: M-5 (Mus musculus); assay: Antitumor activity in vivo expressed as percent of inhibition in M-5-ovarian carcinoma cell line
[32] = Tested on X-5563 multiple myeloma and number of drug related deaths/total animals in treatment group was determined at 150 mg/kg dosage administered for 10 days orally; 3/10; details: mouse, in vivo, po, 240 h
[33] = Antitumor activity in vivo against the 6C3HED lymphosarcoma dosed for 10 days at 275 mg/kg; assay type: functional; details: Mus musculus, 192 h, in the assay text read “8 days” for “10 days”; summary of the method: as §1
[34] = Antitumor activity in vivo against the 6C3HED lymphosarcoma dosed for 10 days at 225 mg/kg; assay type: functional; details: Mus musculus, 192 h, in the assay text read “8 days” for “10 days”; summary of the method: as §1
[35] = Antitumor activity in vivo against the 6C3HED lymphosarcoma dosed for 8 days at 100 mg/kg; details: Mus musculus, 192 h

Q: With `Cc1ccc(S(=O)(=O)/N=C(\S)Nc2ccc(Cl)cc2)cc1` as the compound, how does the inhibition in vivo at 300 mg/kg [1] read?
A: 45%

Q: And the IC50 [2]?
A: 12.9 µg/mL (≈ 37.8 µM)

Q: What about the inhibition in vivo at 300 mg/kg [3] of the same compound?
A: 35%

Q: Which results are given for `Cc1ccc(S(=O)(=O)NC(=O)Nc2ccc(C(F)(F)F)cc2)cc1`?
A: inhibition in vivo at 100 mg/kg [4]: 81%; inhibition in vivo at 200 mg/kg [5]: 49%; inhibition in vivo at 200 mg/kg [6]: 100%; inhibition in vivo at 50 mg/kg [7]: 84%; Toxic/total [8]: 0; Toxic/total [9]: 1; Toxic/total [10]: 1; Toxic/total [11]: 3; Inhibition [12]: 100%; Inhibition [13]: <60%; Increase in life-span [14]: <50%; Inhibition [15]: 94%; inhibition in vivo at 100 mg/kg [16]: 13%; inhibition in vivo at 150 mg/kg [17]: 94%; inhibition in vivo at 50 mg/kg [18]: 87%; Inhibition [19]: 94%; Inhibition [20]: 94%; IC50 [2]: 5.3 µg/mL (≈ 14.8 µM); Increase in life-span [21]: <50%; Inhibition [22]: 79%; Increase in life-span [23]: <50%; inhibition in vivo at 100 mg/kg [24]: 64%; inhibition in vivo at 150 mg/kg [25]: 77%; Toxic/total [26]: 1; Inhibition [27]: 94%; Inhibition [28]: 79%; Inhibition [29]: 100%; inhibition in vivo at 200 mg/kg [30]: 100%; Inhibition [31]: 94%; Toxic/total [32]: 3

Q: For `Cc1ccc(S(=O)(=O)NC(=O)Nc2ccccc2)cc1`, which inhibition in vivo at 275 mg/kg [33] is on record?
A: 44%

Q: What about the IC50 [2] of the same compound?
A: > 20 µg/mL

Q: For `O=C(Nc1ccccc1)NS(=O)(=O)c1ccccc1`, which inhibition in vivo at 225 mg/kg [34] is on record?
A: 35%

Q: What about the IC50 [2] of the same compound?
A: > 20 µg/mL

Q: Which IC50 [2] does the source give for `O=C(Nc1ccc(Cl)cc1)NS(=O)(=O)c1ccc(Cl)cc1` here?
A: 19.3 µg/mL (≈ 55.9 µM)

Q: And the inhibition in vivo at 100 mg/kg [35]?
A: 100%

— ChEMBL document CHEMBL1124898, “Novel agents effective against solid tumors: the diarylsulfonylureas. Synthesis, activities, and analysis of quantitative structure-activity relationships” (J Med Chem, 1990)
